Here are results for six compounds from ChEMBL document CHEMBL1141158, “New 5-hydroxytryptamine(1A) receptor ligands containing a norbornene nucleus: synthesis and in vitro pharmacological evaluation” (J Med Chem, 2005).

For test [1], the target named is T1, 5-hydroxytryptamine receptor 2C (Rattus norvegicus, UniProt P08909).
T1 sequence (P08909 whole entry): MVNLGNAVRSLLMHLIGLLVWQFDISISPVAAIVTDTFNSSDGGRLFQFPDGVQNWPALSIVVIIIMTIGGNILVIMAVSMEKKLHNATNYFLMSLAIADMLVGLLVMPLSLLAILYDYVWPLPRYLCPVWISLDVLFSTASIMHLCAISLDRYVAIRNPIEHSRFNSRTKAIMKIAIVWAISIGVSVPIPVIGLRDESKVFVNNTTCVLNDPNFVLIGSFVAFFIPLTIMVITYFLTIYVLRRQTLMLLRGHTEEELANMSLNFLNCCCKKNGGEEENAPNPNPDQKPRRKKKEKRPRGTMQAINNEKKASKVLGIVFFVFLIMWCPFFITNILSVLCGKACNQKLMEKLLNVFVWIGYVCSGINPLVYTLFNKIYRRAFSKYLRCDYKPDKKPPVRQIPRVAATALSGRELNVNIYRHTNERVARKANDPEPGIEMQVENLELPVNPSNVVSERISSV
The test can be described thus: Inhibition of 1 nM [3H]mesulergine binding to Serotonin 5-HT2C receptor from rat brain cortex.

The target of a further test is D(1A) dopamine receptor (Rattus norvegicus, UniProt P18901). As to the kind of experiment: Inhibition of [3H]SCH-23,390 binding to Dopamine D1 receptor from rat striatum. The procedure, abridged: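 Rat striatal membranes washed twice by 50 000g spins, resuspended in Tris-HCl pH 7.1 with NaCl, KCl, CaCl2, MgCl2, ascorbic acid, 10 μM pargyline; 3 mg fresh tissue per tube. [3H]SCH-23390 at 0.4 nM final, 15 min at 37 °C, GF/B filtration, scintillation counting. Nonspecific with 0.1 μM piflutixol. Six concentrations in triplicate; IC50 converted to Ki by Cheng–Prusoff.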

Test [2] addresses 5-hydroxytryptamine receptor 2A (Rattus norvegicus, UniProt P14842). As to the kind of experiment: Inhibition of 0.4 nM [3H]ketanserin binding to Serotonin 5-HT2A receptor from rat brain cortex.
A further test deals with D(2) dopamine receptor (Rattus norvegicus, UniProt P61169). The test can be described thus: Inhibition of [3H]spiperone binding to Dopamine D2 receptor from rat striatum. The procedure, abridged: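 Rat striatal membranes washed twice at 50 000g, resuspended in Tris-HCl pH 7.1 with NaCl, KCl, CaCl2, MgCl2, ascorbic acid, 10 μM pargyline; 3 mg fresh tissue per tube. [3H]spiperone 0.4 nM final, 15 min at 37 °C, GF/B filtration, scintillation counting. Nonspecific defined with 1 μM (+)-butaclamol. Six concentrations, triplicate; Ki via Cheng–Prusoff.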

The target of test [3] is T2, Adrenergic receptor alpha-1 (Rattus norvegicus, UniProt P15823+P23944+P43140).
T2 sequence (P15823 whole entry): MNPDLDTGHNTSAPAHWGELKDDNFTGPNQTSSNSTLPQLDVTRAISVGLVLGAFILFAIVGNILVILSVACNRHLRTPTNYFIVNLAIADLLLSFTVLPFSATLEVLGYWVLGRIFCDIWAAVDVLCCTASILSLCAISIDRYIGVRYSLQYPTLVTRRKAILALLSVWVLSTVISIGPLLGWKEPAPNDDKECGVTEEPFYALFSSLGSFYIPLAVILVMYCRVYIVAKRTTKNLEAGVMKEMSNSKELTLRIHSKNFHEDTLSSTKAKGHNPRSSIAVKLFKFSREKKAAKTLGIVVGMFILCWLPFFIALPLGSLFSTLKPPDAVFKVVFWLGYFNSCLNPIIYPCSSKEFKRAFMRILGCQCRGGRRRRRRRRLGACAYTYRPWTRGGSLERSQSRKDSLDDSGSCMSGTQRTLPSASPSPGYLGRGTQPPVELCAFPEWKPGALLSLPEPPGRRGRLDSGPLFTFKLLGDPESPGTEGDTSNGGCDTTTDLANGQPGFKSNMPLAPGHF
T2 sequence (P23944 whole entry): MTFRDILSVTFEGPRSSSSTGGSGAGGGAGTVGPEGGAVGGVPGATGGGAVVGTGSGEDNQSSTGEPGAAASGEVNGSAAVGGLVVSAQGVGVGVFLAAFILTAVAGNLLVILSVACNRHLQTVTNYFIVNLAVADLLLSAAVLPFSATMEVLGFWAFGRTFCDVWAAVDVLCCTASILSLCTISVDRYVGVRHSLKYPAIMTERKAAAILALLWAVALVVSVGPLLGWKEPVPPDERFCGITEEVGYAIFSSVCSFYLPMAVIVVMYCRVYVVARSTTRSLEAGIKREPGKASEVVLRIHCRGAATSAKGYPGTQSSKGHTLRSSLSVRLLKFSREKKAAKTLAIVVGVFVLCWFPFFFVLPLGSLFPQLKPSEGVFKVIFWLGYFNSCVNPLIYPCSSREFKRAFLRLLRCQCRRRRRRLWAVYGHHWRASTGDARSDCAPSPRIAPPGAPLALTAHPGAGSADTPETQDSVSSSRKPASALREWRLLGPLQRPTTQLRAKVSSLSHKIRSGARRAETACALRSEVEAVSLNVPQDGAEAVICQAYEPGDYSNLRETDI
T2 sequence (P43140 whole entry): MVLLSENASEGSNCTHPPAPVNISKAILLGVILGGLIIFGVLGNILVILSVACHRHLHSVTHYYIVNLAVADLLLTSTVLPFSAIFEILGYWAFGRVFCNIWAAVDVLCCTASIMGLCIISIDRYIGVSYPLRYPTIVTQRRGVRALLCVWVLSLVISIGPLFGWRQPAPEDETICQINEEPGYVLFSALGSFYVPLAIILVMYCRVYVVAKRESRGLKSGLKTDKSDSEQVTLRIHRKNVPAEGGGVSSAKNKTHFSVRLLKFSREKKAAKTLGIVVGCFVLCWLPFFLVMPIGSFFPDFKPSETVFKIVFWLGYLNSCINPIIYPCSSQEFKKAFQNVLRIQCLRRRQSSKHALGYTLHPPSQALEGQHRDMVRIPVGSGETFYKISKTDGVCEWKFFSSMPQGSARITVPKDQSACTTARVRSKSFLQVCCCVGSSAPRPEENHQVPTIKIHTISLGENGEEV
The test can be described thus: Inhibition of [3H]prazosin bindign to Adrenergic alpha 1 receptor from rat brain cortex. The gist of the method:
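Cortical membranes in 50 mM Tris-HCl pH 7.4, 10 mg fresh tissue per tube, with [3H]prazosin 0.4 nM final; 30 min at 25 °C, then vacuum filtration on GF/B and scintillation counting. 10 μM phentolamine defined nonspecific binding. Six test concentrations in triplicate; IC50 from competition curves, Ki by Cheng–Prusoff using Scatchard KD.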

A value given as a limit tells only on which side of the number the result lay.

D(1A) dopamine receptor, sequence (P18901 whole entry): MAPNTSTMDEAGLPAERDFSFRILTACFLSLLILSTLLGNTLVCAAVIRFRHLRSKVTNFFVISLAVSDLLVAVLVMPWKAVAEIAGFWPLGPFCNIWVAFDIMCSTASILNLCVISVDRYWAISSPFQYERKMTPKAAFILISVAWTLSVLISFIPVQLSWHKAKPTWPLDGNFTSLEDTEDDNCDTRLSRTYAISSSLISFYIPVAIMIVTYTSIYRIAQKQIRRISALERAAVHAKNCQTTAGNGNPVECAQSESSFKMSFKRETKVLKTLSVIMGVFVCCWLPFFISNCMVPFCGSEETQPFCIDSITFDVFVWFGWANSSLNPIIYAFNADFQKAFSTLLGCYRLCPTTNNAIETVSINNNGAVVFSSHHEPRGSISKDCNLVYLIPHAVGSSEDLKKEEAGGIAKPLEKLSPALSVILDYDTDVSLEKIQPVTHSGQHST
5-hydroxytryptamine receptor 2A, sequence (P14842 whole entry): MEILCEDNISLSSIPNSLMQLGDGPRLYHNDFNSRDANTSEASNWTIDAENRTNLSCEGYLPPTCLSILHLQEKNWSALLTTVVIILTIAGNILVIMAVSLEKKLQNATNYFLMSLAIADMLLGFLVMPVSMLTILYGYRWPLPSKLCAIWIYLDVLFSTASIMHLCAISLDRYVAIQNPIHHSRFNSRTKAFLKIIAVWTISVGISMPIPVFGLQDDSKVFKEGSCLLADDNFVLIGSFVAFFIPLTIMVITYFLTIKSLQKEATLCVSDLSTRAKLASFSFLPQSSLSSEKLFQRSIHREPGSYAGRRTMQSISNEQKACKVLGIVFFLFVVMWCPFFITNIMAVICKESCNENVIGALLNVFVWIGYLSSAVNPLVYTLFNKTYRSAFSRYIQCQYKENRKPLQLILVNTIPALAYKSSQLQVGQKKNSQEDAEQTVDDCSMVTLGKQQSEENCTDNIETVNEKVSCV
D(2) dopamine receptor, sequence (P61169 whole entry): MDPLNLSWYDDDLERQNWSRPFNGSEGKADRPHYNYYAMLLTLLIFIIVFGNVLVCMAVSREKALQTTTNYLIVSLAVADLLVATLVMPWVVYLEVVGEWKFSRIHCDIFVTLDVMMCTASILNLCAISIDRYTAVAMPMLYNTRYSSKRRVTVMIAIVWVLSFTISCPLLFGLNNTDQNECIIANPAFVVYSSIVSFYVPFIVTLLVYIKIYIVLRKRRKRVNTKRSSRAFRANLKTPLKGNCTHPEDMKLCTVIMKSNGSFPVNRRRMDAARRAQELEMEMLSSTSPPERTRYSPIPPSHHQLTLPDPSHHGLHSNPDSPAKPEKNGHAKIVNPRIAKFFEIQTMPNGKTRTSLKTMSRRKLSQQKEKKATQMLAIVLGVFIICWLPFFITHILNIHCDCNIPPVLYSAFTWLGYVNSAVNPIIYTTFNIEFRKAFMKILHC

Usually Ki stands for a measure of affinity in units of concentration, obtained from inhibition or displacement. Consider `COc1ccccc1N1CCN(CCCON2C(=O)C3C4C=CC(C4)C3C2=O)CC1` (stereo not given), for which the Ki was more than 10 µM in test [1]; more than 10 µM on D(1A) dopamine receptor (read-out: Ki); more than 10 µM in test [2]; more than 10 µM at D(2) dopamine receptor (read-out: Ki); 0.0753 µM in test [3].
For the compound `O=C1C2C3C=CC(C3)C2C(=O)N1OCCCN1CCN(c2cccc(Cl)c2)CC1` (stereo not given), the Ki in test [1] was 0.733 µM; at D(1A) dopamine receptor (read-out: Ki), more than 10 µM; in test [2], 0.547 µM; on D(2) dopamine receptor it was “Not Active”; in test [3] it was 0.141 µM.
Regarding `O=C1C2C3C=CC(C3)C2C(=O)N1OCCCN1CCN(c2cccc(C(F)(F)F)c2)CC1` (stereo not given), the Ki is more than 10 µM in test [1]; 4.51 µM at D(1A) dopamine receptor (read-out: Ki); 2.68 µM in test [2]; 0.67 µM on D(2) dopamine receptor (read-out: Ki); 0.358 µM in test [3].
On to `O=C1C2C3C=CC(C3)C2C(=O)N1OCCCN1CCN(c2ccccc2Cl)CC1` (stereo not given), for which the Ki in test [1] is 0.423 µM; at D(1A) dopamine receptor, “Not Active”; in test [2] it was 3.9 µM; on D(2) dopamine receptor, “Not Active”; in test [3] it was 0.128 µM.
For `O=C1C2C3C=CC(C3)C2C(=O)N1OCCN1CCN(c2cccc(C(F)(F)F)c2)CC1` (stereo not given), the Ki in test [1] is more than 10 µM; on D(1A) dopamine receptor (read-out: Ki), more than 10 µM; in test [2], 4.01 µM; on D(2) dopamine receptor (read-out: Ki), more than 10 µM; in test [3], more than 10 µM.
On to `O=C1C2C3C=CC(C3)C2C(=O)N1OCCN1CCN(c2ccccc2Cl)CC1` (stereo not given), for which the Ki was more than 10 µM in test [1]; more than 10 µM at D(1A) dopamine receptor (read-out: Ki); more than 10 µM in test [2]; more than 10 µM at D(2) dopamine receptor (read-out: Ki); 0.747 µM in test [3].
